Only some compounds are listed: those with a hit (about 4% of all), similar ones and a draw of the others.
TAAR1 antag: human TAAR1 antagonism; CHO RD-HGA16 TAAR1, Fluo-8 calcium fluorescence, antagonist; inhibition, % at 3 µM; hit rate 1.5% among 360,000; AID 624466;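 active means inhibition above a per-plate cutoff, the mean inhibition of test compounds on that plate plus 3 SD, cut at about 49% in these data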;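 further: 0% = DMSO plus EC80 beta-PEA response and 100% = DMSO alone without agonist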
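Assay system: CHO-derived RD-HGA16 cells stably expressing human TAAR1 plus Gα16. Timing: 140 s kinetic read after compound, 140 s after agonist. Technique: kinetic Fluo-8 calcium fluorescence measurement. Measure: % inhibition of agonist calcium response.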
DAGLB inh: blocks human DAGLB lipase activity. Q8NCG7. hit rate 0.059% among 340,000. inhibition, % at 5.17 µM. HEK293T DAGLB membrane lysate, EnzChek fluorogenic substrate. AID 504411; in the data active means inhibition above about 34%;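 further: 0% = enzyme with vehicle and 100% = wells lacking enzyme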
Target sequence (Q8NCG7 whole entry, looked up): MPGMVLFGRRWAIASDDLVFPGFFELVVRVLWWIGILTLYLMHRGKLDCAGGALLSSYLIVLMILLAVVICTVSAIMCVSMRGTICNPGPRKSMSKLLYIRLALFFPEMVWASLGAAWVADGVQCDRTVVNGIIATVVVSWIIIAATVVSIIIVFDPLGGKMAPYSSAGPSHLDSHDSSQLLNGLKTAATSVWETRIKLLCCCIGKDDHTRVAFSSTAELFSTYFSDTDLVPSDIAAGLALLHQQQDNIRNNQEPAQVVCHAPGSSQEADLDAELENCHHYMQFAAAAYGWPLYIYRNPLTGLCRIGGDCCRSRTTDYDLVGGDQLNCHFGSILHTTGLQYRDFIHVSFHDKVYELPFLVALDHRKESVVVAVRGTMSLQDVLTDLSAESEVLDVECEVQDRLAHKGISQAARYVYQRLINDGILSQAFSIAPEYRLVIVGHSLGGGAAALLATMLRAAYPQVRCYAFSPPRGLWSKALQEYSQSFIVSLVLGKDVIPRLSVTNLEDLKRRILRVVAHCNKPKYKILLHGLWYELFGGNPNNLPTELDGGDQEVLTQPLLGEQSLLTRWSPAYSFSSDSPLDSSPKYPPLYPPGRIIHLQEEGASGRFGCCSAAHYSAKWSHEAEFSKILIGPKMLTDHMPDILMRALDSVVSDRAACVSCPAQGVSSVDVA
GPR7 antagonist: antagonists of human GPR7 (neuropeptides B/W receptor 1); inhibition, % at 4.4 µM; GPR7-expressing cells, fluorescence antagonist assay; hit rate 1.1% among 290,000; AID 1861; P48145; in the data active means inhibition above about 16%, passing the limit was not always enough;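 further: cells stimulated with the agonist NPW; 0% = agonist with vehicle and 100% = vehicle without agonist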
MPTP block: permeability transition pore inhibition | isolated mouse mitochondria, Ca2+ swelling absorbance, 30 min | AID 602449 | hit rate 1.4% among 360,000 | inhibition, % at 10 µM;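 active means inhibition of 50% or more, scaled per plate between neutral and stimulator controls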;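 further: 0% = DMSO wells given calcium and 100% = 1 mM EGTA wells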
TAAR1 ag: agonists of human TAAR1 | Q96RJ0 | CHO RD-HGA16 TAAR1, Fluo-8 calcium fluorescence; vehicle wells 0%, saturating PEA agonist 100% | activation, % at 3 µM | hit rate 0.99% among 360,000 | AID 624467;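 active means activation above the mean activation of all test compounds in the run plus 3 SD, cut at about 38% in these data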
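Test system: RD-HGA16 (CHO) cells co-expressing Gα16 and hTAAR1 | Doses: Single dose, 3 µM | Schedule: 17-24 h seeding, 75 min 37 °C dye, 30 min RT | Evaluation: % activation from peak over basal fluorescence ratio, DMSO-to-PEA scaled | Technique: Kinetic Fluo-8 calcium fluorescence | Benchmarks: Low control DMSO, high control PEA (EC100)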
GPR7 antag conf: human GPR7 antagonism, confirmation assay | shares compounds with GPR7 antagonist | GPR7-expressing cells, calcium fluorescence antagonist mode | inhibition, % at 4.4 µM | hit rate 52% among 2,400 | AID 1952; in the data active means inhibition above about 24%;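 further: stimulated with the GPR7 agonist NPW; 0% = agonist plus vehicle and 100% = vehicle alone without agonist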
MCHR1 antagonist: counter-screen for GPR7 antagonists: antagonists of human MCHR1; shares compounds with GPR7 antagonist; hit rate 62% among 2,400; AID 2148; inhibition, % at 4.4 µM; MCHR1-expressing cells, fluorescence antagonist assay; in the data active means inhibition above about 22%;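 further: 0% = vehicle with agonist and 100% = vehicle without agonist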
The depositor's hits bear a star.

What do the screens show for `CC(C)(CO)NC(=O)Nc1ccc(Cl)c(Cl)c1`?
TAAR1 antag: 9; DAGLB inh: -5; GPR7 antagonist: 26*; MPTP block: 0; TAAR1 ag: 21; GPR7 antag conf: -6; MCHR1 antagonist: 10

Results for COc1ccc(C[C@H]2CN3C(=NC[C@@H]3Cc3ccccc3)N2CCNC(=O)CCC2CCCCC2)cc1 ?
TAAR1 antag: 9; DAGLB inh: 0; GPR7 antagonist: 37*; MPTP block: 2; TAAR1 ag: 23; GPR7 antag conf: 52*; MCHR1 antagonist: 39*

Results for COc1ccc([C@@H]2CC=C(C(=O)O)[C@H](c3cccc(Cl)c3)N2S(=O)(=O)c2ccccc2C)cc1 ?
TAAR1 antag: 5; DAGLB inh: 6; MPTP block: -1; TAAR1 ag: 0

Results for C#CCOCCOCCOCCNc1nc(N2CCN(C(=O)Cn3cc(CC(C)O)nn3)CC2)nc(N2CCN(C(=O)[C@H](CCCCN)n3cc(CC(C)O)nn3)CC2)n1 (some centres undefined) ?
TAAR1 antag: 12; DAGLB inh: -3; MPTP block: -1; TAAR1 ag: 6

Results for C=CCn1c(COc2ccc(Cl)cc2)nnc1SCc1ccc(C#N)cc1 ?
TAAR1 antag: 17; DAGLB inh: -1; GPR7 antagonist: 27*; MPTP block: 1; TAAR1 ag: 17; GPR7 antag conf: 41*; MCHR1 antagonist: 47*

How did CC(=O)c1ccc(OCC(=O)NC2CCCCCC2)cc1 do in these assays?
TAAR1 antag: 4; DAGLB inh: -2; MPTP block: 0; TAAR1 ag: 0

Results for O=C(O)c1cc2c(N3CCC(Cc4ccccc4)CC3)ncnc2s1 ?
TAAR1 antag: -26; DAGLB inh: 3; GPR7 antagonist: -14; MPTP block: -1; TAAR1 ag: 34

What do the screens show for `COCc1ccc(CN2CCC(C(=O)Nc3cccc(-c4cccc(Cl)c4)c3)CC2)o1`?
TAAR1 antag: 21; DAGLB inh: 1; GPR7 antagonist: 27*; MPTP block: 15; TAAR1 ag: 18; GPR7 antag conf: 41*; MCHR1 antagonist: 82*

How did COc1cccc(CNC(=O)CN2C(=O)COc3ccc(S(=O)(=O)N4CCOCC4)cc32)c1 do in these assays?
TAAR1 antag: -3; DAGLB inh: 2; GPR7 antagonist: 32*; MPTP block: -2; TAAR1 ag: 3; GPR7 antag conf: -9; MCHR1 antagonist: 3

What do the screens show for `O=C(Nc1ccc(F)cc1)Nc1nnc(Cc2ccccc2)s1`?
TAAR1 antag: 10; DAGLB inh: 0; GPR7 antagonist: -10; MPTP block: 19; TAAR1 ag: 11

What do the screens show for `Cc1cc(=O)n2nc(N3CCCC(C(=O)Nc4cccc(C)c4C)C3)sc2n1` (centres undefined)?
TAAR1 antag: -8; MPTP block: -1; TAAR1 ag: 0

Results for CCNC1=C(Cl)C(=O)c2ccccc2C1=O ?
TAAR1 antag: -25; DAGLB inh: 15; GPR7 antagonist: -4; MPTP block: 4; TAAR1 ag: 6

How did Cc1cc(NC(=O)Cc2cn(Cc3ccccc3)c3ccccc23)ccc1Oc1cccnc1 do in these assays?
TAAR1 antag: -2; TAAR1 ag: -1

How did O=C(CSc1nc(O)cc(=O)n1C1CCCC1)Nc1cccc(Cl)c1Cl do in these assays?
TAAR1 antag: -29; DAGLB inh: 16; GPR7 antagonist: 28*; MPTP block: 5; TAAR1 ag: -1; GPR7 antag conf: 15; MCHR1 antagonist: 7

What do the screens show for `CCOc1ccc(-n2c(-c3ccc(Br)cc3)c[n+]3c2CCCCC3)cc1`?
TAAR1 antag: 2; DAGLB inh: 1; GPR7 antagonist: 29*; MPTP block: -4; TAAR1 ag: 9; GPR7 antag conf: 39*; MCHR1 antagonist: 36*

Results for Clc1ccc(-c2cc(C3CCNCC3)[nH]n2)cc1 ?
TAAR1 antag: 18; DAGLB inh: 1; GPR7 antagonist: 18; MPTP block: 15; TAAR1 ag: 4

What do the screens show for `Cc1ccc2nc(-c3cccc(Br)c3)c(Cc3cccc(Cl)c3)n2c1`?
TAAR1 antag: -4; MPTP block: -1; TAAR1 ag: -2

How did COC(=O)[C@]12C[C@H](CC(=O)N3CCOCC3)C(=O)N(Cc3ccc4c(c3)OCO4)C1=C[C@H](C(C)(C)C)O[C@@H]2C do in these assays?
TAAR1 antag: 10; TAAR1 ag: 0

Results for CNC(=O)OCc1ncn(-c2ccccc2)c1COC(=O)NC ?
TAAR1 antag: -1; MPTP block: 0; TAAR1 ag: 2

Results for COc1ccc(C/C(=N\OC(C)=O)c2ccc(OC)cc2)cc1 ?
DAGLB inh: -3; GPR7 antagonist: 40*; MPTP block: 0; GPR7 antag conf: 15; MCHR1 antagonist: 19

Results for CC(C)C#Cc1ccc2c(c1)O[C@@H](CN(C)C(=O)c1cnccn1)[C@@H](C)CN([C@@H](C)CO)S2(=O)=O ?
TAAR1 antag: -5; DAGLB inh: 1; MPTP block: 0; TAAR1 ag: 0

How did COc1cc(NC2c3ccccc3C(=O)N2Cc2ccc3c(c2)OCO3)cc(OC)c1OC (centres undefined) do in these assays?
TAAR1 antag: -22; DAGLB inh: 2; GPR7 antagonist: 26*; MPTP block: -2; TAAR1 ag: 0; GPR7 antag conf: 12; MCHR1 antagonist: 20

How did Cc1cccc(N2CCN(C(=O)COc3ccc4ccc(=O)oc4c3)CC2)c1C do in these assays?
TAAR1 antag: 14; DAGLB inh: 0; GPR7 antagonist: 37*; MPTP block: 0; TAAR1 ag: 2; GPR7 antag conf: 45*; MCHR1 antagonist: 42*

What do the screens show for `CC(C)C[C@H]1CN=C(Nc2ccccc2)N1CC1CCC(C)CC1` (some centres undefined)?
DAGLB inh: 4; GPR7 antagonist: 33*; MPTP block: 2; GPR7 antag conf: 30*; MCHR1 antagonist: 22*

What do the screens show for `N#Cc1nc(COc2ccc(F)cc2)oc1N1CCC(Cc2ccccc2)CC1`?
TAAR1 antag: 11; DAGLB inh: -16; GPR7 antagonist: 30*; MPTP block: 5; TAAR1 ag: 9; GPR7 antag conf: 48*; MCHR1 antagonist: 47*

Results for CCOc1ccc([N+](=O)[O-])c(N)c1 ?
TAAR1 antag: 10; DAGLB inh: -2; GPR7 antagonist: 28*; MPTP block: -2; TAAR1 ag: -1; GPR7 antag conf: 4; MCHR1 antagonist: 5

How did CCN(CC)CC(O)Cn1c2ccccc2c2ccccc21 (centres undefined) do in these assays?
TAAR1 antag: -14; DAGLB inh: -3; GPR7 antagonist: -3; MPTP block: 7; TAAR1 ag: 6

Screening results from PubChem.
